The results in this text go back to publication PMC4512242 (Nature chemical biology, 2015).

Ends that are not written are not given here.

To fix the notation:
B1: LynD heterocyclase (cyclodehydratase), full length (enzyme, Lyngbya sp. PCC 8106)
chain: MQSTPLLQIQPHFHVEVIEPKQVYLLGEQANHALTGQLYCQILPLLNGQYTLEQIVEKLDGEVPPEYIDYVLERLAEKGYLTEAAPELSSEVAAFWSELGIAPPVAAEALRQPVTLTPVGNISEVTVAALTTALRDIGISVQTPTEAGSPTALNVVLTDDYLQPELAKINKQALESQQTWLLVKPVGSVLWLGPVFVPGKTGCWDCLAHRLRGNREVEASVLRQKQAQQQRNGQSGSVIGCLPTARATLPSTLQTGLQFAATEIAKWIVKYHVNATAPGTVFFPTLDGKIITLNHSILDLKSHILIKRSQCPTCGDPKILQHRGFEPLKLESRPKQFTSDGGHRGTTPEQTVQKYQHLISPVTGVVTELVRITDPANPLVHTYRAGHSFGSATSLRGLRNTLKHKSSGKGKTDSQSKASGLCEAVERYSGIFQGDEPRKRATLAELGDLAIHPEQCLCFSDGQYANRETLNEQATVAHDWIPQRFDASQAIEWTPVWSLTEQTHKYLPTALCYYHYPLPPEHRFARGDSNGNAAGNTLEEAILQGFMELVERDGVALWWYNRLRRPAVDLGSFNEPYFVQLQQFYRENDRDLWVLDLTADLGIPAFAGVSNRKTGSSERLILGFGAHLDPTIAILRAVTEVNQIGLELDKVPDENLKSDATDWLITEKLADHPYLLPDTTQPLKTAQDYPKRWSDDIYTDVMTCVNIAQQAGLETLVIDQTRPDIGLNVVKVTVPGMRHFWSRFGEGRLYDVPVKLGWLDEPLTEAQMNPTPMPF

One data set concerns LynD. The data set can be described thus: Heterocyclization reaction with LynD, MS. In kind it is biochemical, Lyngbya sp. PCC 8106. The settings on record: LynD wild type; 100 μM PatE′ or variant, 5 μM enzyme, 150 mM NaCl, 10 mM HEPES pH 7.4, 1 mM TCEP, 5 mM ATP, 5 mM MgCl2, 16 h, 37 °C; ESI or MALDI MS. The method, boiled down: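 Codon-optimized full-length LynD, with a TEV-cleaved His6-tag, is purified from E. coli BL21 (DE3) by Ni, monoQ and size-exclusion steps. PatE′ (C-terminal His6) comes from inclusion bodies, purified in 8 M urea, then DTT-treated and gel-filtered. 100 μM substrate is reacted with 5 μM enzyme and 5 mM ATP/MgCl2 in HEPES pH 7.4 for 16 h at 37 °C. Heterocycle number is read by ESI or MALDI MS.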

Another data set relates to LynD Fusion. Nature of the data set: Heterocyclization reaction with LynD fusion, MS. The data set is classed as biochemical, Lyngbya sp. PCC 8106. The settings on record: LynD Fusion; 100 μM PatE′, 5 μM enzyme, pH 7.4, 5 mM ATP, 5 mM MgCl2, 16 h, 37 °C; ESI or MALDI MS. The method, boiled down: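 Enzyme is LynD carrying PatE leader residues 21-38 plus an 11-residue linker at its N-terminus, expressed in E. coli BL21 (DE3) with the His6-tag removed by TEV. Product is read by ESI/MALDI MS or LC-MS […].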

The data set “SEC” concerns the molecule itself. Nature of the data set: SEC. On the technique in general: In gel filtration, larger molecules generally elute earlier.
The next data set concerns the target T1, LynD Y67D (Lyngbya sp. PCC 8106, Y67D).
T1 chain: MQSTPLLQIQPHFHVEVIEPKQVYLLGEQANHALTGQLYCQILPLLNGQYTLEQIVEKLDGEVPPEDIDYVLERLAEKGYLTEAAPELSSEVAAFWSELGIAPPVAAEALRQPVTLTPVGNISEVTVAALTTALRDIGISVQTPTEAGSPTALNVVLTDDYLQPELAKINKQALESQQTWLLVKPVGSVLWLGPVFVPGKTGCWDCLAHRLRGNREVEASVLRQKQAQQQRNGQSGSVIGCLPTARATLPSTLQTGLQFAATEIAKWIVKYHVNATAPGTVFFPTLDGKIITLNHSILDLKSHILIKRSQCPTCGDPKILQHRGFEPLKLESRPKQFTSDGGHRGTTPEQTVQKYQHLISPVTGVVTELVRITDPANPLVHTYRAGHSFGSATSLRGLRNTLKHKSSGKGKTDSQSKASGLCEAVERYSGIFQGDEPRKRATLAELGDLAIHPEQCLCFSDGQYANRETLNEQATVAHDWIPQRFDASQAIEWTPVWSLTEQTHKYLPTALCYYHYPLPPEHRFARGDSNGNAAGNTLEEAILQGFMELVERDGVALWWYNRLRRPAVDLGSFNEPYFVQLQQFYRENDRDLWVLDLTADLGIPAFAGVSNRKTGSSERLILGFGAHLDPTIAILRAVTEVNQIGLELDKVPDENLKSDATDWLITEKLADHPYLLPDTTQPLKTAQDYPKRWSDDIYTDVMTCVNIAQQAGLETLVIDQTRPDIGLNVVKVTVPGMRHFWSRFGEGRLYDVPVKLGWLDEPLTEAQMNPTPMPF
Nature of the data set: ITC. In general terms: ITC needs no label: the signal is the heat of the interaction.

In data set [1] the target is B1. Nature of the data set: ITC.
Another data set has as its target T2, LynD R399E (Lyngbya sp. PCC 8106, R399E).
T2 chain: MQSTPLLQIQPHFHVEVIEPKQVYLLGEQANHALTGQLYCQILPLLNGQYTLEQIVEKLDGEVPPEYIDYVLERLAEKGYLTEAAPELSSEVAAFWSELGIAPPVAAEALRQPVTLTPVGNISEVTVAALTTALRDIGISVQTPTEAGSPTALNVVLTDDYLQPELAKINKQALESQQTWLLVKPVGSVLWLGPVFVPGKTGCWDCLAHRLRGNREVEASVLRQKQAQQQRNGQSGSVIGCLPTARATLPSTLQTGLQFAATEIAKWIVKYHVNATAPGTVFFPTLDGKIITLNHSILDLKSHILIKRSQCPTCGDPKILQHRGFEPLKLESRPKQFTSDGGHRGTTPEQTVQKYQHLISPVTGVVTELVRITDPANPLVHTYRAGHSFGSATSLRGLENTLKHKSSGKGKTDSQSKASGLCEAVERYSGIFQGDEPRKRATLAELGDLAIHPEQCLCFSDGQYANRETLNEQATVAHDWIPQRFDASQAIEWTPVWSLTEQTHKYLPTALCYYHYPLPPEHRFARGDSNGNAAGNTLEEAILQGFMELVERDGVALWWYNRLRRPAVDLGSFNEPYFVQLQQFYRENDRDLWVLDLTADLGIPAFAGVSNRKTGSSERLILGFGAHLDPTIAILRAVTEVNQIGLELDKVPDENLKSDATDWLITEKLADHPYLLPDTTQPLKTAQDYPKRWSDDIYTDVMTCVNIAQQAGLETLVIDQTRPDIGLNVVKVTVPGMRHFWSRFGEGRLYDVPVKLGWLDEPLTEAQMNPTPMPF
The data set can be described thus: ITC.

In data set [2] the target is B1. Nature of the data set: crystal structure.

“PatE′ E32R (MDKKNILPQQGQPVIRLTAGQLSSQLAELSERALGDAGLEASKITACITFCAYDGELE; not fully specified (C-terminus); cysteine pairing not given here)” registered a No. of heterocycles in the data set with LynD of 2. Take “MDKKNILPQQGQPVIRLTAGQLSSQLAELSEEALGDAGLEASKITACITFCAYDGELEHHH HHH [PatE′]”: the No. of heterocycles in the data set on LynD Fusion and with LynD was 2 each time. For “PatE′ L26R (MDKKNILPQQGQPVIRLTAGQLSSQRAELSEEALGDAGLEASKITACITFCAYDGELE; not fully specified (C-terminus); cysteine pairing not given here)”, in the data set on LynD, the No. of heterocycles was 2.

Consider B1, for which the “stoichiometry N” value in “SEC” was 2.

B2: PatE′ (modified PatE precursor peptide with full leader and a single core peptide ITACITFC) (peptide)
chain: MDKKNILPQQGQPVIRLTAGQLSSQLAELSEEALGDAGLEASKITACITFCAYDGELE
Regarding B2, the Kd with LynD Y67D is 12.9 µM; in data set [1] it was 1.49 µM; with LynD R399E it was 10.7 µM.

B3: PatE′ E32R (peptide)
chain: MDKKNILPQQGQPVIRLTAGQLSSQLAELSERALGDAGLEASKITACITFCAYDGELE
Take B3: the Kd came out at 18.4 µM in data set [1] and 8.55 µM with LynD R399E.

B4: PatE′ C51A (peptide)
chain: MDKKNILPQQGQPVIRLTAGQLSSQLAELSEEALGDAGLEASKITACITFAAYDGELE
With B4, the binding result in data set [2] was “binds”.

B5: PatE′ L26R (peptide)
chain: MDKKNILPQQGQPVIRLTAGQLSSQRAELSEEALGDAGLEASKITACITFCAYDGELE
B5 showed a Kd in the data set with LynD Y67D of 15.2 µM.

B6: LynD fusion protein (PatE leader residues 21-38 and an eleven residue linker on the N-terminus of LynD) (enzyme)
chain: QLSSQLAELSEEALGDAGAGAGAGAGAGAMQSTPLLQIQPHFHVEVIEPKQVYLLGEQANHALTGQLYCQILPLLNGQYTLEQIVEKLDGEVPPEYIDYVLERLAEKGYLTEAAPELSSEVAAFWSELGIAPPVAAEALRQPVTLTPVGNISEVTVAALTTALRDIGISVQTPTEAGSPTALNVVLTDDYLQPELAKINKQALESQQTWLLVKPVGSVLWLGPVFVPGKTGCWDCLAHRLRGNREVEASVLRQKQAQQQRNGQSGSVIGCLPTARATLPSTLQTGLQFAATEIAKWIVKYHVNATAPGTVFFPTLDGKIITLNHSILDLKSHILIKRSQCPTCGDPKILQHRGFEPLKLESRPKQFTSDGGHRGTTPEQTVQKYQHLISPVTGVVTELVRITDPANPLVHTYRAGHSFGSATSLRGLRNTLKHKSSGKGKTDSQSKASGLCEAVERYSGIFQGDEPRKRATLAELGDLAIHPEQCLCFSDGQYANRETLNEQATVAHDWIPQRFDASQAIEWTPVWSLTEQTHKYLPTALCYYHYPLPPEHRFARGDSNGNAAGNTLEEAILQGFMELVERDGVALWWYNRLRRPAVDLGSFNEPYFVQLQQFYRENDRDLWVLDLTADLGIPAFAGVSNRKTGSSERLILGFGAHLDPTIAILRAVTEVNQIGLELDKVPDENLKSDATDWLITEKLADHPYLLPDTTQPLKTAQDYPKRWSDDIYTDVMTCVNIAQQAGLETLVIDQTRPDIGLNVVKVTVPGMRHFWSRFGEGRLYDVPVKLGWLDEPLTEAQMNPTPMPF
B6: the “stoichiometry N” value in “SEC” amounted to 2.

For orientation: stoichiometry N means the number of molecules, sites or subunits per partner or assembly. By Kd is commonly meant the concentration at which binding is half-saturated.
